Test results as given in ChEMBL document CHEMBL4028872, “Structure-Activity Relationship, Pharmacological Characterization, and Molecular Modeling of Noncompetitive Inhibitors of the Betaine/γ-Aminobutyric Acid Transporter 1 (BGT1)” (J Med Chem, 2017).
In brackets after ≈: the same amount, converted by molar mass. Activity calls are given as the source filed them. No cut-off for these calls is given here.

Experiments:
[1] = biological target: 5-hydroxytryptamine receptor 2B (Homo sapiens) (UniProt P41595); test: Displacement of [3H]LSD from human 5-HT2B receptor expressed in HEK cell membranes at 10 uM after 90 mins by scintillation counting method
[2] = biological target: Sodium- and chloride-dependent GABA transporter 3 (Homo sapiens, UniProt P48066, S468Y); test: Inhibition of human GAT3 S468Y mutant expresses in tsA201 cells assessed as reduction in [3H]GABA uptake after 3 mins by scintillation counting method; format: cell-based
How it was run: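 Site-directed mutant transporters transiently transfected (PolyFect) into tsA201 cells, plated and used about 24 h later. Cells were washed with HBSS containing 20 mM HEPES, 1 mM CaCl2 and 1 mM MgCl2, pH 7.4. Uptake of 30 nM [3H]GABA was run with varied inhibitor concentrations for 3 min at 37 °C, then three ice-cold washes and scintillation counting. IC50 was taken from variable-slope sigmoidal fits. Triplicates, at least three independent experiments.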

[3] = biological target: D(2) dopamine receptor (Homo sapiens) (UniProt P14416); test: Displacement of [3H]N-methylspiperone from human Dopamine receptor D2 receptor expressed in fibroblast cell membranes at 10 uM after 90 mins by scintillation counting method
[4] = biological target: D(4) dopamine receptor (Homo sapiens) (UniProt P21917); test: Displacement of [3H]N-methylspiperone from human Dopamine receptor D4 receptor at 10 uM after 90 mins by scintillation counting method
[5] = Solubility of compound in pH 7.4 phosphate buffer after 24 hrs by HPLC-UV method; format: physicochemical
[6] = biological target: Sodium- and chloride-dependent betaine transporter (Homo sapiens, UniProt P48065, Y453A); test: Inhibition of human BGT1 Y453A mutant expressed in tsA201 cells assessed as reduction in [3H]GABA uptake after 3 mins by scintillation counting method; format: cell-based
How it was run: (§1)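 tsA201 cells transiently transfected with wild-type or mutant human BGT1 (PolyFect) were plated about 24 h before assay. Three ice-cold washes followed, then scintillation counting.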

[7] = biological target: T1, Sodium- and chloride-dependent GABA transporter 2 (Homo sapiens, UniProt Q9NSD5); test: Inhibition of human GAT2 expresses in tsA201 cells assessed as reduction in [3H]GABA uptake after 3 mins by scintillation counting method; format: cell-based
T1 sequence (Q9NSD5 whole entry): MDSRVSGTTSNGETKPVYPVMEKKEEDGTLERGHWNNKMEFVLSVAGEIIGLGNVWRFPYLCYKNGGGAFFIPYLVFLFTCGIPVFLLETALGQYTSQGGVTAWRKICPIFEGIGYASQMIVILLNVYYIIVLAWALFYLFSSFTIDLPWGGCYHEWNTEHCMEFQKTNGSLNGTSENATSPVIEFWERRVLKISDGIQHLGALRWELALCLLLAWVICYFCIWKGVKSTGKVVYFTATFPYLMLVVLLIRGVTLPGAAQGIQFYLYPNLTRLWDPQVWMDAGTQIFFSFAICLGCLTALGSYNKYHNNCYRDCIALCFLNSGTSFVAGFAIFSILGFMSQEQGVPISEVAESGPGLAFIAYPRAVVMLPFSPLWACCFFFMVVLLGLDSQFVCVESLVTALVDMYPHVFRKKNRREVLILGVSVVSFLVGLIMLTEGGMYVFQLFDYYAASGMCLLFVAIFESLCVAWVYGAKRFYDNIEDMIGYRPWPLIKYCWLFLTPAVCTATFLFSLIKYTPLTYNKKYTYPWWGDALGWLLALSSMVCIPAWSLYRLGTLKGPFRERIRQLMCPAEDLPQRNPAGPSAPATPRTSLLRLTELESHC
How it was run: (§2)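 Wild-type human GAT transiently expressed in tsA201 cells via pcDNA5/FRT and PolyFect. Uptake of 30 nM [3H]GABA was run for 3 min at 37 °C in HBSS/20 mM HEPES with 1 mM CaCl2 and 1 mM MgCl2, pH 7.4, across a range of test concentrations. Ice-cold washes were followed by scintillation counting. IC50 was obtained by sigmoidal variable-slope fitting, reported as mean pIC50 ± S.E.M.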

[8] = biological target: Sodium- and chloride-dependent GABA transporter 1 (Homo sapiens, UniProt P30531); format: cell-based
[9] = biological target: Sodium- and chloride-dependent betaine transporter (Homo sapiens, UniProt P48065, Y453S); test: Inhibition of human BGT1 Y453S mutant expressed in tsA201 cells assessed as reduction in [3H]GABA uptake after 3 mins by scintillation counting method; format: cell-based; how it was run: as §1
[10] = biological target: T2, Sodium- and chloride-dependent GABA transporter 3 (Homo sapiens, UniProt P48066); test: Inhibition of human GAT3 expresses in tsA201 cells assessed as reduction in [3H]GABA uptake after 3 mins by scintillation counting method; format: cell-based; how it was run: as §2
T2 sequence (P48066 whole entry): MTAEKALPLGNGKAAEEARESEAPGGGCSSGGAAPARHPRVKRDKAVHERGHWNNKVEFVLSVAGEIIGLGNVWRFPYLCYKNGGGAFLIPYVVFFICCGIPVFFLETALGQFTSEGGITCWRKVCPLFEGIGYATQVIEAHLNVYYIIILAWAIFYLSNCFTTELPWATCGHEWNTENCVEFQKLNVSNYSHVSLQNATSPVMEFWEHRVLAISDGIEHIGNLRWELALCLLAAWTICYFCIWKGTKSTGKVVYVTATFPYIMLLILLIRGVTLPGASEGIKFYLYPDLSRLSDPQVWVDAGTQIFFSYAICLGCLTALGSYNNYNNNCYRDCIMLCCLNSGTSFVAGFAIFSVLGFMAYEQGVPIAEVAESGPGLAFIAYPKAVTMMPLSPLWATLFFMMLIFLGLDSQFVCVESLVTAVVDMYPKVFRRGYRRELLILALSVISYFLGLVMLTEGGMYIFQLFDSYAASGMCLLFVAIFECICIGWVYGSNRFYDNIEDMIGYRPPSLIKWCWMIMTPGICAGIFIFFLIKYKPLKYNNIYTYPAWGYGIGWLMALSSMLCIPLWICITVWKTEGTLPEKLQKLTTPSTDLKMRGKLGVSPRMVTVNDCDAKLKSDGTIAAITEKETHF

[11] = biological target: Sodium- and chloride-dependent betaine transporter (Homo sapiens, UniProt P48065); test: Inhibition of human BGT1/human GAT3 chimera B expresses in tsA201 cells assessed as reduction in [3H]GABA uptake after 3 mins by scintillation counting method; format: cell-based
How it was run: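 BGT1/GAT3 chimeric constructs transiently expressed in tsA201 cells. After about 24 h, cells were washed in HEPES-buffered HBSS (1 mM CaCl2, 1 mM MgCl2, pH 7.4). IC50 came from variable-slope sigmoidal regression. Triplicates, at least two independent experiments.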

Chain of Sodium- and chloride-dependent betaine transporter (Homo sapiens, UniProt P48065) (P48065 whole entry, looked up): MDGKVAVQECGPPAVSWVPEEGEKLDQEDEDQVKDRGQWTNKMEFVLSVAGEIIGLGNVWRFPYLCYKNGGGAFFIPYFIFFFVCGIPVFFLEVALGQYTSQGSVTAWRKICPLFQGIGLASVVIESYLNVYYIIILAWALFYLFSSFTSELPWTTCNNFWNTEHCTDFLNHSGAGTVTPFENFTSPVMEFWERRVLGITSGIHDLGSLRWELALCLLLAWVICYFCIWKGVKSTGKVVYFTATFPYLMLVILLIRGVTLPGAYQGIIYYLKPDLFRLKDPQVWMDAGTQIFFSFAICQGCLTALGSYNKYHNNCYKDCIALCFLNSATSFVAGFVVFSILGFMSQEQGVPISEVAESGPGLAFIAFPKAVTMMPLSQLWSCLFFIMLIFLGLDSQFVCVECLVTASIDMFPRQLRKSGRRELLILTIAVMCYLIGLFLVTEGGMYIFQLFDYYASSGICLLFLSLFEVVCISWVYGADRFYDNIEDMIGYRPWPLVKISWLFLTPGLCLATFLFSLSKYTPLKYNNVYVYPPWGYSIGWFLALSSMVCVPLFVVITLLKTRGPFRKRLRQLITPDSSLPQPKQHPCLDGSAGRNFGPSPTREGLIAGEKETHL
Chain of D(2) dopamine receptor (Homo sapiens) (P14416 whole entry): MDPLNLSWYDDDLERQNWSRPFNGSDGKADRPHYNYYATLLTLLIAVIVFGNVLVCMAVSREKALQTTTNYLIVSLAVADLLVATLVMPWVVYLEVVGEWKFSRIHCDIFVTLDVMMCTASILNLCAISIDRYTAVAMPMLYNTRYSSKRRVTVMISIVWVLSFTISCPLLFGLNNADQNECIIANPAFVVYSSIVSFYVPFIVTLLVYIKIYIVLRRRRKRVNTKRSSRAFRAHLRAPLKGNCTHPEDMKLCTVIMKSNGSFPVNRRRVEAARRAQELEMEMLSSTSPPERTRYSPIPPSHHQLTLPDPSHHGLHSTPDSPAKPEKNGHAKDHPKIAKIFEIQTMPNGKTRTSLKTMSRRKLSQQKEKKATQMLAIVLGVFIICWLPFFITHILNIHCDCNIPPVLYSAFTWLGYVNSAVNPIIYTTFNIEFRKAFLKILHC
Chain of 5-hydroxytryptamine receptor 2B (Homo sapiens) (P41595 whole entry): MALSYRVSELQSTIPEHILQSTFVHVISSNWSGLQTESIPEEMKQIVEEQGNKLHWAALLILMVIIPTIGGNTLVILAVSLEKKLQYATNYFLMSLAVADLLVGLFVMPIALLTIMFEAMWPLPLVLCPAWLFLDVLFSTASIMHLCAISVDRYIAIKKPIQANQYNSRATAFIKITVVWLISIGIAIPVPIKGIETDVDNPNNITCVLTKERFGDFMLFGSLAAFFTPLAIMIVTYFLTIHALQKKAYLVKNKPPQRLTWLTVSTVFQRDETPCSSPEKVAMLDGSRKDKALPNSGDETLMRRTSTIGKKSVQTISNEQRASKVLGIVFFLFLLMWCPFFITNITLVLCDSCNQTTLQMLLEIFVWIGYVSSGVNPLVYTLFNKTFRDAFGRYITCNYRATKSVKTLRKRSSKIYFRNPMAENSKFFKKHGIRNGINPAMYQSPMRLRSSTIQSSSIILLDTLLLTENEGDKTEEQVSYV
Chain of Sodium- and chloride-dependent GABA transporter 3 (Homo sapiens, UniProt P48066, S468Y) (P48066 whole entry S468Y): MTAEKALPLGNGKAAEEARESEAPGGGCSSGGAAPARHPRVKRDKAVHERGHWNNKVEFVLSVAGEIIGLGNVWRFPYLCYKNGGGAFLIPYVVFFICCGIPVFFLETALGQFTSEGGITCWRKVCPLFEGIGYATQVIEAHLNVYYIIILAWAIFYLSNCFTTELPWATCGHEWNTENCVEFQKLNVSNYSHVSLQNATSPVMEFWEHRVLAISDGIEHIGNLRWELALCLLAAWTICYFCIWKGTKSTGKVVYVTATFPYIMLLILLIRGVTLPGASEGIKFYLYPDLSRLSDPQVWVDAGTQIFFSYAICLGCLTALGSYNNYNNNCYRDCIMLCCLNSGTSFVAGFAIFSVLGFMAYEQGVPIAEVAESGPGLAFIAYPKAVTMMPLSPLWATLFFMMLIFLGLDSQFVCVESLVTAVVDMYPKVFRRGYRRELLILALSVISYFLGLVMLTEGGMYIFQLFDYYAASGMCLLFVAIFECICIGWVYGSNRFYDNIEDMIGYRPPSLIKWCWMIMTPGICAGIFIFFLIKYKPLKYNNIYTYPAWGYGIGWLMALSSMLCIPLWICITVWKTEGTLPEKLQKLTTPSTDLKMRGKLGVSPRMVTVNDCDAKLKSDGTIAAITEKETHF
Chain of Sodium- and chloride-dependent betaine transporter (Homo sapiens, UniProt P48065, Y453S) (P48065 whole entry Y453S): as the sequence (P48065 whole entry, looked up) above, with Y453S counted along it
Chain of D(4) dopamine receptor (Homo sapiens) (P21917 whole entry): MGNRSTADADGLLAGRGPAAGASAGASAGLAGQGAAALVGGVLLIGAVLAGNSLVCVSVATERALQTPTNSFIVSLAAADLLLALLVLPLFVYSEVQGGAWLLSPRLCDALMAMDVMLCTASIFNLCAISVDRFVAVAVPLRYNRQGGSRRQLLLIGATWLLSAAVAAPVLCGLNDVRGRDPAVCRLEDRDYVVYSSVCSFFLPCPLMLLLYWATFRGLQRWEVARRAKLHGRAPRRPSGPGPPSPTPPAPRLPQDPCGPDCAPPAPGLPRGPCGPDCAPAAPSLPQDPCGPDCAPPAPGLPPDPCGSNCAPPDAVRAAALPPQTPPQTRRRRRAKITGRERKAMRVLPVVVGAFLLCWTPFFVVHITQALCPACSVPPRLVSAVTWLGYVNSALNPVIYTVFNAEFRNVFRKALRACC
Chain of Sodium- and chloride-dependent GABA transporter 1 (P30531 whole entry): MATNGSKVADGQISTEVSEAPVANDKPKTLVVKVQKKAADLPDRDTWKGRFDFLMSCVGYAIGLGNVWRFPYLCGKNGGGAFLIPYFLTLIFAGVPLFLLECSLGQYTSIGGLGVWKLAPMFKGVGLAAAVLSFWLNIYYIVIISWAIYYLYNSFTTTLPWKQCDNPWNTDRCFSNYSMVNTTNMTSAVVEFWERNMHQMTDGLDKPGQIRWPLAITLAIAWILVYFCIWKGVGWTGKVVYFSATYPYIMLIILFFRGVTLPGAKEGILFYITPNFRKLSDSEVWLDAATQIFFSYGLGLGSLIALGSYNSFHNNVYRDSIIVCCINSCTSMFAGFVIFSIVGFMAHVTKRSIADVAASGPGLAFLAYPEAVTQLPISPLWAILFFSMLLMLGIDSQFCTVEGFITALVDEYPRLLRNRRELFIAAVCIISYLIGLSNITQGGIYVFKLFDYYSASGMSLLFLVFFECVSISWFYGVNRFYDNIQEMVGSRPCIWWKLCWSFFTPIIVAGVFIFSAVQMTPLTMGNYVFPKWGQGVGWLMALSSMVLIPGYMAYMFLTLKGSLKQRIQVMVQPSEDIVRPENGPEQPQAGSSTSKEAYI
Chain of Sodium- and chloride-dependent betaine transporter (Homo sapiens, UniProt P48065, Y453A) (P48065 whole entry Y453A): as the sequence (P48065 whole entry, looked up) above, with Y453A counted along it

| IC50 [7] [µM] | IC50 [8] [µM] | IC50 [10] [µM] | SMILES | inhibition [1] | IC50 [2] [µM] | inhibition [3] | inhibition [4] | solubility at 24 h [5] [µg/mL] | IC50 [6] [µM] | IC50 [9] [µM] | IC50 [11] [µM] | IC50 ([7]; read-out: IC50) [µM] | IC50 ([8]; read-out: IC50) [µM] | IC50 ([10]; read-out: IC50) [µM] |
| --- | --- | --- | --- | --- | --- | --- | --- | --- | --- | --- | --- | --- | --- | --- |
| > 100 | > 100 | > 100 | O=C(NC1CCN(Cc2ccccc2)CC1)c1ccc(Cl)cc1Cl | Active | > 300 | Active | Active | 40 (≈ 110 µM) | 19 | 19 | > 1000 | – | – | – |
| – | – | – | O=C(NC1CCN(Cc2ccccc2)CC1)c1ccc(Cl)nc1Cl | Active | > 1000 | inactive | inactive | 610 (≈ 1670 µM) | 23 | 25 | > 1000 | 479 | > 1000 | > 1000 |
